Measurements taken from ChEMBL document CHEMBL1134289, “5-(Tryptophyl)amino-1,3-dioxoperhydropyrido[1,2-c]pyrimidine-based potent and selective CCK(1) receptor antagonists: structure-activity relationship studies on the central 1,3-dioxoperhydropyrido[1,2-c]pyrimidine scaffold” (J Med Chem, 2001).

Columns and labels:
[1] = target: T1, Gastrin/cholecystokinin type B receptor (Rattus norvegicus, UniProt P30553); test: Inhibition of [3H]pCCK-8 binding to cholecystokinin type B receptor of rat cerebral cortex; assay type: tissue-based
T1 sequence (P30553 whole entry): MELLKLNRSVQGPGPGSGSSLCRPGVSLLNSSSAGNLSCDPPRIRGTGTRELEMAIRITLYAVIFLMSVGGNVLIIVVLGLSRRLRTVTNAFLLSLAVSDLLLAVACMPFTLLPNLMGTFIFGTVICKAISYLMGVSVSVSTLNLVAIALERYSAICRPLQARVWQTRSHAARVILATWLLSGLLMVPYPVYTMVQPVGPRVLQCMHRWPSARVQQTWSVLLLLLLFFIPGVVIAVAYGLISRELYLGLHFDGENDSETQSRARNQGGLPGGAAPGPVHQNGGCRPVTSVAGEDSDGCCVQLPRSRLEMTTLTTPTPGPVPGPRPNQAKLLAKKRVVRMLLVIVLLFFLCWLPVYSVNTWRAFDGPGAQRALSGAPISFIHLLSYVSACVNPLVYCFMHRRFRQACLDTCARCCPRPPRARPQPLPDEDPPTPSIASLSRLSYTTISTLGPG

[2] = target: T2, Cholecystokinin receptor type A (Rattus norvegicus, UniProt P30551); test: Inhibition of [3H]pCCK-8 binding to cholecystokinin type A receptor of rat pancreas
T2 sequence (P30551 whole entry): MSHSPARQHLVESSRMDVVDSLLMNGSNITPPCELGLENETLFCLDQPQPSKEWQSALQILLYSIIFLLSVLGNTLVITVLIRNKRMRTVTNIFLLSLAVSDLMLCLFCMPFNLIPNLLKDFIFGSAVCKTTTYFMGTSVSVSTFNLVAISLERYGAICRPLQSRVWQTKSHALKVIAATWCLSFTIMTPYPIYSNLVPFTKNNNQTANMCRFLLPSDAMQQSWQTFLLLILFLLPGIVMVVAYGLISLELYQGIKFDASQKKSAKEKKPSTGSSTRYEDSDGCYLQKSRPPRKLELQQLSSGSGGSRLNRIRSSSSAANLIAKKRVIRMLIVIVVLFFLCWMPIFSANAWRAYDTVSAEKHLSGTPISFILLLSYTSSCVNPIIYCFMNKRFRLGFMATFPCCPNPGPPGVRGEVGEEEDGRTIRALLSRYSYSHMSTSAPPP
In short: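 Rat pancreas homogenized in Pipes-HCl pH 6.5 with 30 mM MgCl2, centrifuged twice at 50000g, 4 °C. Membranes (0.2 mg protein/tube) incubated with 0.5 nM [3H]pCCK-8 plus bacitracin and SBTI (0.2 mg/mL each), 120 min, 25 °C. Seven test concentrations in triplicate; mean of at least three experiments.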

[3] = target: T1, Gastrin/cholecystokinin type B receptor; test: Inhibition of [3H]pCCK-8 specific binding to cholecystokinin type B receptor in rat cerebral cortex; assay type: tissue-based
In short: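 Rat cerebral cortex homogenized in 50 mM Tris-HCl pH 7.4 with 5 mM MgCl2, centrifuged twice at 100000g, 4 °C. Membranes (0.45 mg protein/tube) incubated with 1 nM [3H]pCCK-8 and bacitracin 0.2 mg/mL, 60 min, 25 °C. Nonspecific binding defined by 1 µM CCK-8. Seven test concentrations in triplicate; at least three experiments.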

Rattus norvegicus = species: Rattus norvegicus; test: Inhibition of amylase release stimulated by CCK-8 (0.1 nM) in dispersed rat pancreatic acini; assay type: functional
In short: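 Acini prepared by collagenase digestion (two 6-min incubations, 37 °C) in HEPES buffer pH 7.4, then suspended in buffer with theophylline, SBTI and BSA. Incubated 30 min at 37 °C under O2 with shaking, CCK-8 0.1 nM plus increasing compound levels. Released amylase taken as percent of acinar content; inhibition computed relative to vehicle and CCK-8 alone. Three to six experiments, in duplicate.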

IC50 [1] [nM] | IC50 [2] [nM] | IC50 [3] [nM] | Structure (SMILES) | IC50 (Rattus norvegicus) [nM]
> 10000 | > 1000 | – | CC(C)(C)OC(=O)N[C@@H](Cc1c[nH]c2ccccc12)C(=O)N[C@@H]1CCCN2CN(Cc3ccccc3)C(=O)C[C@@H]12 | –
– | – | > 10000 | CC(C)(C)OC(=O)N[C@@H](Cc1c[nH]c2ccccc12)C(=O)N[C@@H]1CCCN2C(=O)N(Cc3ccccc3)C(=O)C[C@@H]12 [IQM-95333] | 0.64
> 10000 | > 1000 | – | CC(C)(C)OC(=O)N[C@@H](Cc1c[nH]c2ccccc12)C(=O)N[C@@H]1CCCN2CN(Cc3ccccc3)CC[C@@H]12 | –
– | – | – | CC(C)(C)OC(=O)N[C@@H](Cc1c[nH]c2ccccc12)C(=O)N[C@H]1CCCN2C(=O)N(Cc3ccccc3)C(=O)C[C@H]12 | 77
> 10000 | 2.83 | – | CC(C)(C)OC(=O)N[C@@H](Cc1c[nH]c2ccccc12)C(=O)N[C@@H]1CCCN2C(=O)N(Cc3ccccc3)C(=S)C[C@@H]12 | 4.3
> 10000 | 370 | – | CO[C@@H]1C[C@H]2[C@H](NC(=O)[C@H](Cc3c[nH]c4ccccc34)NC(=O)OC(C)(C)C)CCCN2C(=O)N1Cc1ccccc1 | –
> 10000 | 825 | – | CC(C)(C)OC(=O)N[C@@H](Cc1c[nH]c2ccccc12)C(=O)N[C@H]1CCCN2C(=S)N(Cc3ccccc3)C(=O)C[C@H]12 | –
> 10000 | 1.34 | – | CC(C)(C)OC(=O)N[C@@H](Cc1c[nH]c2ccccc12)C(=O)N[C@@H]1CCCN2C(=S)N(Cc3ccccc3)C(=S)C[C@@H]12 | 62
> 10000 | > 1000 | – | CC(C)(C)OC(=O)N[C@@H](Cc1c[nH]c2ccccc12)C(=O)N[C@H]1CCCN2CN(Cc3ccccc3)C(=O)C[C@H]12 | –
> 10000 | 0.09 | – | CC(C)(C)OC(=O)N[C@@H](Cc1c[nH]c2ccccc12)C(=O)N[C@@H]1CCCN2C(=S)N(Cc3ccccc3)C(=O)C[C@@H]12 | 33
> 10000 | > 1000 | – | CC(C)(C)OC(=O)N[C@@H](Cc1c[nH]c2ccccc12)C(=O)N[C@@H]1CCCN2C(=O)N(Cc3ccccc3)CC[C@@H]12 | –
> 10000 | – | – | CC(C)(C)OC(=O)N[C@@H](Cc1c[nH]c2ccccc12)C(=O)N[C@H]1CCCN2C(=O)N(Cc3ccccc3)C(=S)C[C@H]12 | 23
> 10000 | 900 | – | CC(C)(C)OC(=O)N[C@@H](Cc1c[nH]c2ccccc12)C(=O)N[C@H]1CCCN2C(=S)N(Cc3ccccc3)C(=S)C[C@H]12 | –
